Screening results: PubChem, several laboratories
Hep lipid drop: hepatic lipid droplet formation modulation. 0.4% of 240,000 active. AID 1656. AML12 mouse hepatocytes, oleate lipid droplets, BODIPY imaging. inhibition, % at 6.5 µM;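 active = lipid droplet intensity inhibited by at least 50%, with more than 500 cells counted; inconclusive = wells with under 300 cells, treated as cytotoxic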
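Assay system: AML12 mouse liver cells | Compound: 6.5 µM single-point dosing | Schedule: Overnight exposure | Technique: Fluorescence imaging, 20x objective, two fields per well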
NR3A LBD binder: NR3A (human) ligand-binding domain modulation. NR3A LBD differential scanning fluorimetry, Tm shift; 0% = protein alone, 100% = glycine-bound protein. Tm shift relative to glycine control, % at 25 µM. 2.5% of 340,000 active. AID 1259313;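 active = melting temperature shift of at least 10% of the positive control shift, at one fixed dose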
aDG glyco up: increases alpha dystroglycan glycosylation. activation, % at 10 µM. 0.22% of 360,000 active. Pro5-aDG cells, alpha-DG glycosylation AlphaScreen (IIH6); 0% Pro5, 100% B10-LARGE cell signal;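 active = activation of at least 8% versus controls, or a plate z-score of at least 8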;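 also: Pro5 are CHO cells carrying HIG-tagged alpha-DG that lacks glycosylation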
JMJD2C inh: human JMJD2C demethylase inhibition; Q9H3R0; GST-JMJD2C(1-420) H3K9me3 demethylation, DELFIA europium; inhibition, % at 2.35 µM; 0.069% of 330,000 active;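 active = more than half of a compound's replicate wells show inhibition beyond 50%, single wells judged on their own value; inconclusive = some, but no more than half, of replicates pass 50% inhibition; inactive = no replicate passes 50% inhibition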;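 also: signal counts dimethyl H3K9 product captured on neutravidin plate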
Target sequence (Q9H3R0 1-420 limits assumed): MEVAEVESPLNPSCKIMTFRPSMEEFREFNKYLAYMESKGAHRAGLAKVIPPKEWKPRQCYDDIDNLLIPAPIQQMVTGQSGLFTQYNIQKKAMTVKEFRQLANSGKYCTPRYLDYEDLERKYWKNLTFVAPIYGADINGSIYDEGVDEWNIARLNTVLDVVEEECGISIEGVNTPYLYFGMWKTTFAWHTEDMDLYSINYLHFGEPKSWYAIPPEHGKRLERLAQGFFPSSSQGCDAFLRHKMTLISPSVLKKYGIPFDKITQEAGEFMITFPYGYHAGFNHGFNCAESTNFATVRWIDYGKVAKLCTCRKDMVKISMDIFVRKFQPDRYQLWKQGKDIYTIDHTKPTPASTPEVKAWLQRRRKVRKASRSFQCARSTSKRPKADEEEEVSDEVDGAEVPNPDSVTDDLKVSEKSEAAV
GC-A act: GC-A (human) enzyme activation; HEK293 GC-A cells, cGMP TR-FRET, EC30 ANP; 0% at EC30 ANP, 100% saturating ANP; activation, % at 10 µM; 0.14% of 370,000 active; in the data active = activation above about 40%
NPR2 activator: GC-B (human) receptor activation; activation, % at 10 µM; HEK293-GC-B cells, CNP EC30, cGMP TR-FRET; 0% at EC30 CNP, 100% saturating CNP; P20594; 0.11% of 370,000 active;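 active = activation at 10 µM reaching about 35% in either raw or pattern-adjusted values, limit read from the data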
Each line names hits and unclear results; the compound was inactive in the other large screens. A selection: hits, their analogues and other compounds. The true share with any hit is near 3%.

c1ccc2[nH]c(-c3cnco3)cc2c1	NR3A LBD binder 11.2
O=C(Nc1ccccc1)Nc1sccc1-c1nc2ccccc2s1	NR3A LBD binder 22
O=C1OCCN1C(=O)[C@H]1[C@H](c2ccc(F)cc2)C(c2cccc(Cl)c2)=NN1c1ccccc1	NR3A LBD binder 16 (no result: Hep lipid drop, JMJD2C inh)
O=C(OCCN1CCN(C2CN(Cc3cn(Cc4ccccc4Cl)nn3)S(=O)(=O)C2)CC1)c1cc2ccccc2o1 (stereo unspecified)	none (no result: Hep lipid drop, NR3A LBD binder, aDG glyco up, JMJD2C inh)
O=C(N/N=C/c1c[nH]c2ccc(Br)cc12)c1ccn(Cc2ccc(Cl)cc2Cl)n1	NR3A LBD binder 17 (no result: Hep lipid drop)
CCN(C(=O)CSc1nnc(-c2cccnc2)n1Cc1ccco1)c1ccccc1	none (no result: Hep lipid drop, NR3A LBD binder, aDG glyco up, JMJD2C inh)
Cn1cc(CC(=O)Nc2ccc(Nc3cccnc3)cc2)c2ccccc21	none (no result: Hep lipid drop, NR3A LBD binder, aDG glyco up, JMJD2C inh)
COc1ccc(/C=N/Nc2snc(SC)c2C#N)cc1OC	none (no result: Hep lipid drop)
CCCCNc1nc2c(-c3ccccc3)nnn2c2ccccc12	none
O=c1c2c(ncn2C2CCCC2)n(Cc2ccccc2)c(=O)n1CCOc1ccccc1	NR3A LBD binder 15
COc1ccc(/C=C2\SC(=S)N(CCC(=O)Nc3cccc(O)c3)C2=O)cc1	NR3A LBD binder 35 (no result: Hep lipid drop)
S=C(NCC1CCCCC1)OC1CCC12CCC(c1ccccc1)CC2 (stereo unspecified)	none (no result: Hep lipid drop, NR3A LBD binder, aDG glyco up, JMJD2C inh)
O=C(NC1CCCCN(Cc2cccc(F)c2)C1=O)c1ccc(-c2ccccc2)cc1 (stereo unspecified)	none (no result: Hep lipid drop, NR3A LBD binder, aDG glyco up, JMJD2C inh)
COc1ccc(C)cc1S(=O)(=O)NC(C)c1cnn(-c2ccccn2)c1C (stereo unspecified)	none
Cc1ccc(/C=N/NC(=O)c2cccc(S(=O)(=O)Nc3ccccc3Cl)c2)o1	none
CCC1CCCN1Cn1cnc2c([nH]c3ccccc32)c1=O (stereo unspecified)	none (no result: Hep lipid drop)
Nc1nc2c(C(=O)N3CCCC3)nnn2c2ccccc12	none (no result: Hep lipid drop, NR3A LBD binder, aDG glyco up, JMJD2C inh)
C[C@H](CO)N1C[C@H](C)[C@H](CN(C)Cc2ccc(Oc3ccccc3)cc2)Oc2ccc(NC(=O)Nc3cccc4ccccc34)cc2CC1=O	NR3A LBD binder 12 (no result: Hep lipid drop)
COc1ccc(Br)cc1CNC(=O)CCN1C(=O)COc2ccccc21	NR3A LBD binder 23
COc1ccc(C(=O)Nc2ccc(S(=O)(=O)N3CCN(C)CC3)cc2)cc1	none (no result: Hep lipid drop)
CCOC(=O)CC1(Cc2ccccc2)Oc2ccccc2O1	none (no result: Hep lipid drop, NR3A LBD binder, aDG glyco up, JMJD2C inh)
CN1CC(=O)N2[C@H](c3ccc4c(c3)OCO4)c3[nH]c4ccccc4c3C[C@@H]2C1=O	GC-A act 49.5, NPR2 activator 57.5
O=C(N/N=C/c1c[nH]c2ccc(Br)cc12)c1ccccn1	NR3A LBD binder 10
Cc1cc(C)cc(N(CC(=O)Nc2ccc(-c3nc4ccc(C)cc4s3)cc2)S(C)(=O)=O)c1	NR3A LBD binder 26
Cc1ccccc1CS(=O)(=O)Cc1ccc(C(=O)Nc2ccccc2C)o1	none (no result: Hep lipid drop, NR3A LBD binder, aDG glyco up, JMJD2C inh)
COc1ccc(/C=N/NC(=O)c2ccc(CN3c4cccc5cccc(c45)S3(=O)=O)cc2)cc1	NR3A LBD binder 22
CSCCC(NC(=O)COc1ccccc1)C(=O)OCC(=O)c1ccccc1 (stereo unspecified)	none (no result: Hep lipid drop)
C=CCn1c(SCC(=O)OC(C)C)nnc1-c1ccc(C)cc1	none (no result: Hep lipid drop, NR3A LBD binder, aDG glyco up, JMJD2C inh)
CC1CC(C)(C)CC2(C1)NC(=O)N(CC(=O)Nc1ccc3[nH]c(=O)[nH]c3c1)C2=O (stereo unspecified)	none (no result: Hep lipid drop)
COC(=O)[C@]12C[C@H](CC(=O)NCCCN3CCCC3=O)C(=O)N(CCC3=CCCCC3)C1=C[C@H](C(C)C)O[C@@H]2C1CC1	none (no result: Hep lipid drop, NR3A LBD binder, aDG glyco up, JMJD2C inh)
CCN(C(=O)CN(C1=NC2CS(=O)(=O)CC2S1)c1ccc(OC)cc1)c1cccc(C)c1 (stereo unspecified)	none (no result: Hep lipid drop, NR3A LBD binder, JMJD2C inh)
Cc1ccc(Nc2nc(N)nc(CSc3nc4ccccc4s3)n2)cc1	NR3A LBD binder 17 (no result: Hep lipid drop)
CCOC(=O)c1nc(Nc2cc(Cl)ccc2OC)c2ccccc2n1	NR3A LBD binder 10 (no result: Hep lipid drop)
Cc1ccc(S(=O)(=O)c2nnn3c2nc(Nc2cccc(C)c2)c2ccccc23)cc1	GC-A act 49, NPR2 activator 50
Cc1ccc(-c2csc3nc(SCC(=O)N(C)C)n(Cc4ccccc4)c(=O)c23)cc1	none
CCNC(=S)Nc1cccc(NC(=O)c2ccccc2O)c1	NR3A LBD binder 11
